Laboratory results: ChEMBL document CHEMBL3393023, “Benzimidazole-containing HCV NS5A inhibitors: effect of 4-substituted pyrrolidines in balancing genotype 1a and 1b potency” (Bioorg Med Chem Lett, 2015)

Tests used:
[1] = tested on: Hepatitis C virus; test: Selectivity index, ratio of EC50 for HCV genotype 1b expressing NS5A Y93H mutant to EC50 for HCV genotype 1b expressing wild type NS5A; type: functional, Hepacivirus hominis
Outline: (§1)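 Recombinant HCV replicon cell lines carrying the single NS5A substitution were tested, with the matching wild-type replicon as reference. The value is the fold shift of activity against the mutant relative to wild-type activity.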

[2] = Half life in iv dosed rat; type: ADME, organism-based; settings: in vivo
[3] = Metabolic stability in human hepatocytes assessed as compound remaining at 5 uM after 60 mins; type: ADME, cell-based, Hepatocyte; settings: read-out: Stability
[4] = Clearance in iv dosed rat; type: ADME, organism-based; settings: in vivo
[5] = molecular target: Cytochrome P450 3A4 (Homo sapiens, UniProt P08684); test: Inhibition of CYP3A4 (unknown origin); type: ADME
Cytochrome P450 3A4, sequence (P08684 whole entry): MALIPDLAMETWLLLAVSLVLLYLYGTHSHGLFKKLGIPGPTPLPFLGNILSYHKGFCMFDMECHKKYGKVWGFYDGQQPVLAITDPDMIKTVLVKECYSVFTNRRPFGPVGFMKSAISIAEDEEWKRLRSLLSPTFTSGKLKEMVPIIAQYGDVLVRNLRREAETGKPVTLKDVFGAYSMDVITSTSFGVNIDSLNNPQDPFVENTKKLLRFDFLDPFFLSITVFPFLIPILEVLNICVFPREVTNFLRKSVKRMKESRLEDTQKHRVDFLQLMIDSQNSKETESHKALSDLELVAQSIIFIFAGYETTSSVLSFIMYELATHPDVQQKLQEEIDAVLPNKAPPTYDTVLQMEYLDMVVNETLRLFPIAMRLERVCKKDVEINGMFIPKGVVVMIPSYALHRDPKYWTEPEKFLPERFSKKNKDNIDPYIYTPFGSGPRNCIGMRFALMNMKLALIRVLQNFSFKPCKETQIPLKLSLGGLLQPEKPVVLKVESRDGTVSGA

[6] = Cytotoxicity against human Huh7ET cells by [3H]-thymidine incorporation assay; type: cell-based; settings: Huh7ET cells (Huh-7)
Outline: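 Huh-7 ET cells were exposed to 12 test-compound concentrations, each in duplicate. Viability was read by [3H]-thymidine incorporation and CC50 was derived from the curve. A run was accepted only when the positive-control CC50 fell within 40% of its mean value.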

[7] = AUC (0 to 8 hrs) in rat at 3 mg/kg, po; type: ADME, organism-based; set-up: time < 8 hr, dose 3 mg/kg, route oral; settings: plasma
Outline: (§2)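 Rats were dosed orally at 3 mg/kg as a solution in 30% aqueous PEG-400.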

[8] = tested on: Hepatitis C virus; test: Selectivity index, ratio of EC50 for HCV genotype 1a expressing NS5A M28T mutant to EC50 for HCV genotype 1a expressing wild type NS5A; type: functional, Hepacivirus hominis, subtype 1a; outline: as §1
[9] = Protein binding in rat plasma; type: ADME, cell-free; settings: read-out: PPB (converted)
[10] = tested on: Hepatitis C virus; test: Antiviral activity against Hepatitis C virus genotype 1b infected in human Huh-5.2 cells assessed as decrease in HCV replicon RNA replication after 4 days by luciferase assay; type: functional, cell-based, Hepacivirus hominis; settings: Huh-5-2, 96 h
[11] = Permeability from apical to basolateral layer in human Caco2 cells; type: ADME, cell-based; settings: Caco-2, read-out: permeability
[12] = molecular target: Cytochrome P450 2C19 (Homo sapiens, UniProt P33261); test: Inhibition of CYP2C19 (unknown origin); type: ADME
Cytochrome P450 2C19, sequence (P33261 whole entry): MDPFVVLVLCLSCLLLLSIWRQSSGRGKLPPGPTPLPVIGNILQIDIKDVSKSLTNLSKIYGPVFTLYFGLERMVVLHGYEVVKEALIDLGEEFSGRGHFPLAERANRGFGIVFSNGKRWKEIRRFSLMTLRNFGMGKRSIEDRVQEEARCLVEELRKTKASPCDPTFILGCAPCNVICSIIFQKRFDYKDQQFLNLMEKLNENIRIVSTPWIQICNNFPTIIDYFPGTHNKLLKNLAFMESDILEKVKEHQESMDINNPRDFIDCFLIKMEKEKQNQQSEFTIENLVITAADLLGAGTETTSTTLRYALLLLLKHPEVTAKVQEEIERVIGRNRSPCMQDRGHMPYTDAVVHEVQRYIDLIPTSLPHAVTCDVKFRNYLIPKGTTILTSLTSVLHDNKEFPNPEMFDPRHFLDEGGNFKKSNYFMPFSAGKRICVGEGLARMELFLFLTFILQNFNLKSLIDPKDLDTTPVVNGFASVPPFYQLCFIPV

[13] = molecular target: Cytochrome P450 2D6 (Homo sapiens, UniProt P10635); test: Inhibition of CYP2D6 (unknown origin); type: ADME
Cytochrome P450 2D6, sequence (P10635 whole entry): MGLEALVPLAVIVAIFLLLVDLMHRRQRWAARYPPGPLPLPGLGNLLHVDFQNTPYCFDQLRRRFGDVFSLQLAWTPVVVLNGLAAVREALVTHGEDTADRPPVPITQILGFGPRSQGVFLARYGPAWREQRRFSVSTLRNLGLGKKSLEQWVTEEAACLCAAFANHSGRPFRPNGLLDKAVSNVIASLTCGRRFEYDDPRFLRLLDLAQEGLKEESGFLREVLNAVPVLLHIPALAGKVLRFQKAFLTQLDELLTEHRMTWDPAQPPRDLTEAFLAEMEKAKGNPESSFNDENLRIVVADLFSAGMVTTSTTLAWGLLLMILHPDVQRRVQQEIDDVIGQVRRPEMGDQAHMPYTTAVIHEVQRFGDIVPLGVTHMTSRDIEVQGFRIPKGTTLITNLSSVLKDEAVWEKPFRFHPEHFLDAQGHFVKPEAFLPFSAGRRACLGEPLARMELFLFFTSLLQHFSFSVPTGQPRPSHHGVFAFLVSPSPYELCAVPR

[14] = Protein binding in human plasma; type: ADME, cell-free; settings: read-out: PPB (converted)
[15] = tested on: Hepatitis C virus; test: Antiviral activity against Hepatitis C virus genotype 1a infected in W11.8 cells assessed as decrease in NS5A expression in replicon cell after 4 days by luminescence based ELISA; type: functional, Hepacivirus hominis; settings: subtype 1a, W11.8, 96 h
[16] = molecular target: T1, Voltage-gated inwardly rectifying potassium channel KCNH2 (Homo sapiens, UniProt Q12809); test: Inhibition of human ERG channel by planar technique
T1 sequence (Q12809 whole entry): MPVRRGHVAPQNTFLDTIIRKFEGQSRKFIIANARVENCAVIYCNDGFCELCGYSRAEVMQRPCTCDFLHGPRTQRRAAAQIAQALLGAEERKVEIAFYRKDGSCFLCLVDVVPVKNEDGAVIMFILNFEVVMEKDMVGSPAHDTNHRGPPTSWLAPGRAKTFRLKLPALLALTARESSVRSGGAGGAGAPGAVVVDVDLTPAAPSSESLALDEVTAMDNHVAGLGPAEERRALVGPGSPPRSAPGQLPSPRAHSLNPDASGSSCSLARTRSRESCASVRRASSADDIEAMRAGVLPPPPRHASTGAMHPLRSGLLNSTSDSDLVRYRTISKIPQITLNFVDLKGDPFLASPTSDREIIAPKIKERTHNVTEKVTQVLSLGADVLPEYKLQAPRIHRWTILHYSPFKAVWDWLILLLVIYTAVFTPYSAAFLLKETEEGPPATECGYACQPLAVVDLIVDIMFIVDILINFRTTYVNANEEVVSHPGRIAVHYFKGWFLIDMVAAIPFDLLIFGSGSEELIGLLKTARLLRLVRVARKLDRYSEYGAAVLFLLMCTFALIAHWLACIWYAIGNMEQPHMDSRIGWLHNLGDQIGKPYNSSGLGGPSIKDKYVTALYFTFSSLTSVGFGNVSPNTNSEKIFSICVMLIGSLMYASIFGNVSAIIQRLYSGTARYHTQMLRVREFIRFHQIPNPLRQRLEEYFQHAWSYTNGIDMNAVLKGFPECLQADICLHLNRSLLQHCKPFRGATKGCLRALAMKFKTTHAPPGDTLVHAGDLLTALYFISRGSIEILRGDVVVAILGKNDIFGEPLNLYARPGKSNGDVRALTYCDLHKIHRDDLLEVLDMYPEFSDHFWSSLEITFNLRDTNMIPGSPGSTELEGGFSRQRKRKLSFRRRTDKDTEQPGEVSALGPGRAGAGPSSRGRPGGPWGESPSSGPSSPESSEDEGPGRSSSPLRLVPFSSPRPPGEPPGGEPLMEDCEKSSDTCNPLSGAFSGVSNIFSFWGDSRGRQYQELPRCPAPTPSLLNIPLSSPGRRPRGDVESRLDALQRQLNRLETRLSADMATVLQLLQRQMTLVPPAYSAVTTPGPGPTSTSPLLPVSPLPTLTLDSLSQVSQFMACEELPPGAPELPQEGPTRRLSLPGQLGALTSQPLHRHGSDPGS

[17] = tested on: MDR1 (human); test: Efflux ratio of permeability in MDCK cells over-expressing human Mdr1; type: ADME, cell-based, Canis lupus familiaris; settings: dog
[18] = molecular target: T2, Cytochrome P450 1A2 (Homo sapiens, UniProt P05177); test: Inhibition of CYP1A2 (unknown origin); type: ADME
T2 sequence (P05177 whole entry): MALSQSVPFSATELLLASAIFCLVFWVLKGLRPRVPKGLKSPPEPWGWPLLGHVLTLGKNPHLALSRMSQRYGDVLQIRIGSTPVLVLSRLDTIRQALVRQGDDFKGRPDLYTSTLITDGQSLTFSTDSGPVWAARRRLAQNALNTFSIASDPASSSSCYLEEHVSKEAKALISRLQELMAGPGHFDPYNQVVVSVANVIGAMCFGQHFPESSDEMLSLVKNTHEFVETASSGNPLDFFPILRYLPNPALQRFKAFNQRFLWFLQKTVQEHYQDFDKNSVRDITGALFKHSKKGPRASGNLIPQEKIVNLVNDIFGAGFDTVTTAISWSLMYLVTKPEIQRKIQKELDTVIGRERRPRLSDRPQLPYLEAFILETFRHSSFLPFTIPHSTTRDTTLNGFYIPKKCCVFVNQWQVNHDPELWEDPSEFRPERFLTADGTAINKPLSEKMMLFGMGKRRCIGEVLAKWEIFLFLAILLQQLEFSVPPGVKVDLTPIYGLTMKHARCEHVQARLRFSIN

[19] = Cmax in rat at 3 mg/kg, po; type: ADME, organism-based; set-up: dose 3 mg/kg, route oral; settings: in vivo; outline: as §2
[20] = Oral bioavailability in rat at 3 mg/kg; type: ADME, organism-based; settings: in vivo; outline: as §2
[21] = molecular target: T1, Voltage-gated inwardly rectifying potassium channel KCNH2; test: Inhibition of human ERG channel by QPatch technique
[22] = Half life in rat at 3 mg/kg, po; type: ADME, organism-based; set-up: dose 3 mg/kg, route oral; settings: in vivo; outline: as §2
[23] = Volume of distribution at steady state in iv dosed rat; type: ADME, organism-based; settings: in vivo, read-out: Vdss
[24] = Metabolic stability in rat hepatocytes assessed as compound remaining at 5 uM after 60 mins; type: ADME, cell-based, Hepatocyte; settings: read-out: Stability
[25] = tested on: Hepatitis C virus; test: Selectivity index, ratio of EC50 for HCV genotype 1a expressing NS5A Q30R mutant to EC50 for HCV genotype 1a expressing wild type NS5A; type: functional, Hepacivirus hominis, subtype 1a; outline: as §1
[26] = tested on: Hepatitis C virus; test: Selectivity index, ratio of EC50 for HCV genotype 1a expressing NS5A Y93H mutant to EC50 for HCV genotype 1a expressing wild type NS5A; type: functional, Hepacivirus hominis, subtype 1a; outline: as §1
[27] = molecular target: Cytochrome P450 2C9 (Homo sapiens, UniProt P11712); test: Inhibition of CYP2C9 (unknown origin); type: ADME
Cytochrome P450 2C9, sequence (P11712 whole entry): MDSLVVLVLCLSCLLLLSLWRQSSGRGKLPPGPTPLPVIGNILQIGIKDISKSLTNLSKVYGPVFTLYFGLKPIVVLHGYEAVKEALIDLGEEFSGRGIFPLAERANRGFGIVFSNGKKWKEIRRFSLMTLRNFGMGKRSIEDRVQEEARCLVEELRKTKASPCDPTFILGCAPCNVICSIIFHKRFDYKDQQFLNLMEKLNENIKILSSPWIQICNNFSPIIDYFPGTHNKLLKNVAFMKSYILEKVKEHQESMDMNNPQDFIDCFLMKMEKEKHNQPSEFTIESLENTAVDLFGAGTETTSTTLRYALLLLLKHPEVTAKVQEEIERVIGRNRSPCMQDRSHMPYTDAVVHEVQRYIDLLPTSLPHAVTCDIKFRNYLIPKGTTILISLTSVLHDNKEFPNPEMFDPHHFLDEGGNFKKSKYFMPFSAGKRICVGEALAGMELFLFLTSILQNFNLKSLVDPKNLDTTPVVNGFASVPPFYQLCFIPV

Q: Which Selectivity ratio [1] does the source give for `COC(=O)N[C@H](C(=O)N1C[C@@H](C)C[C@H]1c1nc(-c2ccc(-c3ccc(-c4ccc5[nH]c([C@@H]6C[C@H](C)CN6C(=O)[C@@H](NC(=O)OC)C(C)C)nc5c4)cc3)cc2)c[nH]1)C(C)C` here?
A: 100

Q: And the half-life [2]?
A: 2 h

Q: What about the remaining at 1 h, 5 µM [3] of the same molecule?
A: > 90%

Q: What about the clearance [4] of the same molecule?
A: 9 mL/min/kg

Q: And the IC50 [5]?
A: > 30 µM

Q: And the CC50 [6]?
A: > 20 µM

Q: And the AUC(0-t) at 8 h [7]?
A: 2080 ng·h/mL

Q: And the Selectivity ratio [8]?
A: 55

Q: What about the fraction unbound [9] of the same molecule?
A: 0.083

Q: What about the EC50 [10] of the same molecule?
A: 5 pM

Q: What about the Papp A→B [11] of the same molecule?
A: 4.1 ×10⁻⁶ cm/s

Q: What about the IC50 [12] of the same molecule?
A: > 30 µM

Q: And the IC50 [13]?
A: > 30 µM

Q: What about the fraction unbound [14] of the same molecule?
A: 0.014

Q: And the EC50 [15]?
A: 4 pM

Q: And the IC50 [16]?
A: > 30 µM

Q: And the efflux ratio [17]?
A: 1.8

Q: What about the IC50 [18] of the same molecule?
A: > 30 µM

Q: And the Cmax [19]?
A: 0.03 ng/mL

Q: And the bioavailability [20]?
A: 26%

Q: And the IC50 [21]?
A: > 30 µM

Q: And the half-life [22]?
A: 3.5 h

Q: And the Vd [23]?
A: 1.4 L/kg

Q: And the remaining at 1 h, 5 µM [24]?
A: > 90%

Q: What about the Selectivity ratio [25] of the same molecule?
A: 42

Q: What about the Selectivity ratio [26] of the same molecule?
A: 8000

Q: What about the IC50 [27] of the same molecule?
A: > 30 µM
